Assay results as given in ChEMBL document CHEMBL1152990, “The mechanism of action of beta-D-2'-deoxy-2'-fluoro-2'-C-methylcytidine involves a second metabolic pathway leading to beta-D-2'-deoxy-2'-fluoro-2'-C-methyluridine 5'-triphosphate, a potent inhibitor of the hepatitis C virus RNA-dependent RNA polymerase” (Antimicrob Agents Chemother, 2008).

How the values were obtained:
[1] = Drug metabolism in HCV subgenomic replicon RNA-containing human HuH7 cells assessed as RO2433 nucleotide triphosphate level per 10 '6 cells at 5 uM after 48 hrs by HPLC analysis in presence of 50 uM DCTD inhibitor zedularine; type: ADME, cell-based; conditions: huh-7, 48 h
Method in brief: (§1)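 Clone A Huh-7 replicon cells were grown overnight in DMEM with 10% FBS. They were then exposed to 5 μM [3H]PSI-6130 with 0, 50 or 100 μM zebularine for 48 h at 37°C. Cells were washed, trypsinized, counted and extracted in cold 60% methanol. Nucleotides were separated by SAX HPLC (0–100% buffer B over 90 min) with radiometric flow detection.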

[2] = Drug metabolism in HCV subgenomic replicon RNA-containing human HuH7 cells assessed as PSI-6130 nucleotide diphosphate level per 10 '6 cells at 5 uM after 48 hrs by HPLC analysis in presence of 50 uM DCTD inhibitor zedularine; type: ADME, cell-based; conditions: huh-7, 48 h; method in brief: as §1
[3] = Drug metabolism in HCV subgenomic replicon RNA-containing human HuH7 cells assessed as RO2433 nucleotide triphosphate level per 10 '6 cells at 5 uM after 48 hrs by HPLC analysis in presence of 100 uM DCTD inhibitor zedularine; type: ADME, cell-based; conditions: huh-7, 48 h; method in brief: as §1
[4] = Drug metabolism in HCV subgenomic replicon RNA-containing human HuH7 cells assessed as RO2433 nucleotide monophosphate level per 10 '6 cells at 5 uM after 48 hrs by HPLC analysis in absence of DCTD inhibitor zedularine; type: ADME, cell-based; conditions: huh-7, 48 h; method in brief: as §1
[5] = Drug metabolism in HCV subgenomic replicon RNA-containing human HuH7 cells assessed as RO2433 nucleotide monophosphate level per 10 '6 cells at 5 uM after 48 hrs by HPLC analysis in presence of 50 uM DCTD inhibitor zedularine; type: ADME, cell-based; conditions: huh-7, 48 h; method in brief: as §1
[6] = Drug metabolism in HCV subgenomic replicon RNA-containing human HuH7 cells assessed as RO2433 nucleotide diphosphate level at 5 uM after 48 hrs by HPLC analysis in presence of 100 uM DCTD inhibitor zedularine; type: ADME, cell-based; conditions: huh-7, 48 h; method in brief: as §1
[7] = Cytotoxicity against HCV subgenomic replicon RNA-containing human HuH7 cells at > 400 uM; type: cell-based; conditions: huh-7
[8] = Drug metabolism in HCV subgenomic replicon RNA-containing human HuH7 cells assessed as PSI-6130 nucleotide triphosphate level per 10 '6 cells at 5 uM after 48 hrs by HPLC analysis in presence of 100 uM DCTD inhibitor zedularine; type: ADME, cell-based; conditions: huh-7, 48 h; method in brief: as §1
[9] = Drug metabolism in HCV subgenomic replicon RNA-containing human HuH7 cells assessed as RO2433 nucleotide diphosphate level per 10 '6 cells at 5 uM after 48 hrs by HPLC analysis in presence of 50 uM DCTD inhibitor zedularine; type: ADME, cell-based; conditions: huh-7, 48 h; method in brief: as §1
[10] = Drug metabolism in HCV subgenomic replicon RNA-containing human HuH7 cells assessed as PSI-6130 nucleotide monophosphate level per 10 '6 cells at 5 uM after 48 hrs by HPLC analysis in absence of DCTD inhibitor zedularine; type: ADME, cell-based; conditions: huh-7, 48 h; method in brief: as §1
[11] = Drug metabolism in HCV subgenomic replicon RNA-containing human HuH7 cells assessed as PSI-6130 nucleotide triphosphate level per 10 '6 cells at 5 uM after 48 hrs by HPLC analysis in absence of DCTD inhibitor zedularine; type: ADME, cell-based; conditions: huh-7, 48 h; method in brief: as §1
[12] = Drug metabolism in HCV subgenomic replicon RNA-containing human HuH7 cells assessed as PSI-6130 nucleotide triphosphate level per 10 '6 cells at 5 uM after 48 hrs by HPLC analysis in presence of 50 uM DCTD inhibitor zedularine; type: ADME, cell-based; conditions: huh-7, 48 h; method in brief: as §1
[13] = Drug metabolism in HCV subgenomic replicon RNA-containing human HuH7 cells assessed as PSI-6130 nucleotide monophosphate level per 10 '6 cells at 5 uM after 48 hrs by HPLC analysis in presence of 50 uM DCTD inhibitor zedularine; type: ADME, cell-based; conditions: huh-7, 48 h; method in brief: as §1
[14] = Drug metabolism in HCV subgenomic replicon RNA-containing human HuH7 cells assessed as PSI-6130 nucleotide diphosphate level per 10 '6 cells at 5 uM after 48 hrs by HPLC analysis in presence of 100 uM DCTD inhibitor zedularine; type: ADME, cell-based; conditions: huh-7, 48 h; method in brief: as §1
[15] = Drug metabolism in HCV subgenomic replicon RNA-containing human HuH7 cells assessed as PSI-6130 nucleotide monophosphate level per 10 '6 cells at 5 uM after 48 hrs by HPLC analysis in presence of 100 uM DCTD inhibitor zedularine; type: ADME, cell-based; conditions: huh-7, 48 h; method in brief: as §1
[16] = Drug metabolism in HCV subgenomic replicon RNA-containing human HuH7 cells assessed as RO2433 nucleotide diphosphate level per 10 '6 cells at 5 uM after 48 hrs by HPLC analysis in absence of DCTD inhibitor zedularine; type: ADME, cell-based; conditions: huh-7, 48 h; method in brief: as §1
[17] = Drug metabolism in HCV subgenomic replicon RNA-containing human HuH7 cells assessed as RO2433 nucleotide triphosphate level per 10 '6 cells at 5 uM after 48 hrs by HPLC analysis in absence of DCTD inhibitor zedularine; type: ADME, cell-based; conditions: huh-7, 48 h; method in brief: as §1
[18] = Drug metabolism in HCV subgenomic replicon RNA-containing human HuH7 cells assessed as RO2433 nucleotide monophosphate level per 10 '6 cells at 5 uM after 48 hrs by HPLC analysis in presence of 100 uM DCTD inhibitor zedularine; type: ADME, cell-based; conditions: huh-7, 48 h; method in brief: as §1
Hepatitis C virus [19] = experiment: Antiviral activity against wild type HCV infected in human HuH7 cells assessed as inhibition of viral RNA replication after 4 days by replicon assay; type: functional, Hepacivirus hominis; conditions: Huh-7, 96 h
Method in brief: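 Wild-type HCV subgenomic replicon Huh-7 cells (clone A) were plated at 1,500 cells/well in G418-free medium with threefold serial compound dilutions and incubated for 4 days at 37°C, 5% CO2. Replicon RNA was extracted and measured by single-step multiplex RT-PCR. Activity was calculated as the CT shift from the no-drug control, with EC90 derived.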

[20] = Drug metabolism in HCV subgenomic replicon RNA-containing human HuH7 cells assessed as PSI-6130 nucleotide diphosphate level per 10 '6 cells at 5 uM after 48 hrs by HPLC analysis in absence of DCTD inhibitor zedularine; type: ADME, cell-based; conditions: huh-7, 48 h; method in brief: as §1
Hepatitis C virus [21] = experiment: Antiviral activity against wild type HCV infected in human HuH7 cells assessed as inhibition of viral RNA replication after 4 days by replicon assay in absence of DCTD inhibitor zedularine; type: functional, Hepacivirus hominis; conditions: Huh-7, 96 h
Method in brief: (§2)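 Clone A Huh-7 replicon cells at 1,500 cells/well, without G418. Threefold serial compound dilutions were given with or without 100 μM zebularine, for 4 days at 37°C in 5% CO2. Replicon RNA was quantified by single-step multiplex RT-PCR, and activity was taken as ΔCT relative to the no-drug control.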

Hepatitis C virus [22] = experiment: Antiviral activity against HCV harboring NS5B polymerase S282T mutation infected in human HuH7 cells assessed as inhibition of viral RNA replication after 4 days by replicon assay in absence of DCTD inhibitor zedularine; type: functional, Hepacivirus hominis; conditions: Huh-7, 96 h
Method in brief: (§3)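 Huh-7 clone A subgenomic replicon cells carrying NS5B S282T (selected by serial passage with 2′-C-methyladenosine) were seeded at 1,500 cells/well without G418. Threefold compound dilutions were added alone or with 100 μM zebularine, followed by 4 days at 37°C, 5% CO2. Replicon RNA was quantified by single-step multiplex RT-PCR, and activity was taken as ΔCT versus the no-drug control to give EC90.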

[23] = target: RNA-directed RNA polymerase (Hepacivirus hominis, UniProt O39930, S282T); experiment: Inhibition of HCV NS5B polymerase S282T mutant assessed as incorporation of [alpha32P]UTP into newly synthesized RNA by liquid scintillation counting
Method in brief: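 S282T NS5B (C-terminal Δ21, E. coli-expressed) de novo RNA synthesis on an unprimed minus-IRES template at 27°C in 50 mM HEPES pH 7.5 with 5 mM MgCl2 and 2 mM DTT. CTP, ATP and GTP were fixed at 10, 100 and 100 μM, and 32P-UTP and inhibitor were varied. Timed aliquots were quenched with EDTA/NaCl/citrate stop solution. Steady-state competitive inhibition gave the Ki.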

[24] = Inhibition of wild type HCV NS5B polymerase assessed as incorporation of [alpha32P]UTP into newly synthesized RNA by liquid scintillation counting; parameters: species or system Hepacivirus hominis
Method in brief: (§4)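 De novo RNA synthesis by NS5B lacking 21 C-terminal residues, in 50 mM HEPES pH 7.5 with 5 mM MgCl2 and 2 mM DTT at 27°C. Template was unprimed minus-IRES RNA, 2.8 μg each of enzyme and template. CTP 10 μM, ATP and GTP 100 μM; 32P-UTP and inhibitor were varied. Aliquots were quenched with EDTA/NaCl/citrate.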

Hepatocyte [25] = experiment: Metabolic stability in human hepatocytes assessed as RO2433 triphosphate half life at 2 uM; type: ADME, cell-based, Liver
[26] = Activity of wild type HCV NS5B polymerase; parameters: species or system Hepacivirus hominis; method in brief: as §4
Hepatocyte [27] = experiment: Metabolic stability in human hepatocytes assessed as RO2433 triphosphate half life at 2 uM
Hepatitis C virus [28] = experiment: Antiviral activity against wild type HCV infected in human HuH7 cells assessed as inhibition of viral RNA replication after 4 days by replicon assay in presence of 100 uM DCTD inhibitor zedularine; type: functional, Hepacivirus hominis; conditions: Huh-7, 96 h; method in brief: as §2
Hepatitis C virus [29] = experiment: Antiviral activity against HCV harboring NS5B polymerase S282T mutation infected in human HuH7 cells assessed as inhibition of viral RNA replication after 4 days by replicon assay in presence of 100 uM DCTD inhibitor zedularine; type: functional, Hepacivirus hominis; conditions: Huh-7, 96 h; method in brief: as §3
Hepatocyte [30] = experiment: Metabolic stability in human hepatocytes assessed as PSI-6130 triphosphate half life at 2 uM
Hepatitis C virus [31] = experiment: Ratio of EC90 for wild type HCV in viral replicon RNA-containing human HuH7 cells in absence of zedularine to EC90 wild type HCV in viral replicon RNA-containing human HuH7 cells in presence of zedularine; type: functional, Hepacivirus hominis, Huh-7; method in brief: as §2

Sequence of RNA-directed RNA polymerase (O39930 entry or part of it S282T): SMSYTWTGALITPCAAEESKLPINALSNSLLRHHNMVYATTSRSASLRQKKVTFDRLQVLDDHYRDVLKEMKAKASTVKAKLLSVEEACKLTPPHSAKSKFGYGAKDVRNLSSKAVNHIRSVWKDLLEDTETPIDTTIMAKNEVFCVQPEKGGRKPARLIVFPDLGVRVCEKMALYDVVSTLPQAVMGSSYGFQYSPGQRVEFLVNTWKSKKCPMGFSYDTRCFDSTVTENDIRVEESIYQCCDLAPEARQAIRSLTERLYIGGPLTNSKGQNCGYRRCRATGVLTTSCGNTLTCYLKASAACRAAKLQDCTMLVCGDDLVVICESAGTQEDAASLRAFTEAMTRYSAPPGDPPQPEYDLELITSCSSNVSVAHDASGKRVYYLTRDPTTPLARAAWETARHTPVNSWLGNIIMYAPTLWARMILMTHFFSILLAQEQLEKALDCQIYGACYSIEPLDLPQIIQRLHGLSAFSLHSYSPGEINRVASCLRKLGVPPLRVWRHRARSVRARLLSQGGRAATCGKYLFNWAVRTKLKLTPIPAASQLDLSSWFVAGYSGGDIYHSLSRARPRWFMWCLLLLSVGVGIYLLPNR

SMILES: O=c1ncccn1[C@@H]1O[C@H](CO)[C@@H](O)[C@H]1O [ZEBULARINE]
- Activity [1]: 5.62 pmol
- Activity [2]: 5.48 pmol
- Activity [3]: 3.53 pmol
- Activity [4]: 0.79 pmol
- Activity [5]: 0.27 pmol
- Activity [6]: 0.88 pmol
- Activity [7]: 50%
- Activity [8]: 31.74 pmol
- Activity [9]: 1.33 pmol
- Activity [10]: 0.65 pmol
- Activity [11]: 11.53 pmol
- Activity [12]: 28.62 pmol
- Activity [13]: 1.04 pmol
- Activity [14]: 6.61 pmol
- Activity [15]: 1.26 pmol
- Activity [16]: 4.79 pmol
- Activity [17]: 11.51 pmol
- Activity [18]: 0.22 pmol
- EC90 (Hepatitis C virus [19]): > 400 µM
- Activity [20]: 3.3 pmol

SMILES: COC(=O)[C@H](C)NP(=O)(OC[C@H]1O[C@@H](n2ccc(=O)[nH]c2=O)[C@](C)(F)[C@@H]1O)Oc1ccccc1 (stereo partly specified)
- EC90 (Hepatitis C virus [21]): 1.6 µM
- EC90 (Hepatitis C virus [22]): 34.7 µM

SMILES: C[C@@]1(F)[C@H](O)[C@@H](COP(=O)(O)OP(=O)(O)OP(=O)(O)O)O[C@H]1n1ccc(N)nc1=O [PSI-6130-TP]
- Ki [23]: 0.31 µM
- Ki [24]: 0.059 µM

SMILES: C[C@@]1(F)[C@H](O)[C@@H](CO)O[C@H]1n1ccc(=O)[nH]c1=O
- EC90 (Hepatitis C virus [21]): > 100 µM
- Activity (Hepatocyte [25]): Not Active

SMILES: C[C@@]1(F)[C@H](O)[C@@H](COP(=O)(O)OP(=O)(O)OP(=O)(O)O)O[C@H]1n1ccc(=O)[nH]c1=O [GS-461203]
- Ki [23]: 22 µM
- Km [26]: 0.068 µM
- Ki [24]: 0.42 µM
- t1/2 (Hepatocyte [27]): 38 h

SMILES: C[C@@]1(F)[C@H](O)[C@@H](CO)O[C@H]1n1ccc(N)nc1=O
- EC90 (Hepatitis C virus [21]): 4.9 µM
- EC90 (Hepatitis C virus [22]): 23.8 µM
- EC90 (Hepatitis C virus [28]): 2.1 µM
- EC90 (Hepatitis C virus [29]): 8.9 µM
- t1/2 (Hepatocyte [30]): 4.7 h
- Ratio (Hepatitis C virus [31]): 2.3
